The whole screen tested about 330,000 compounds, of which about 1,100 (0.33%) were called active.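 The calls were made as follows: active = mean inhibition over replicate wells above about 20% (limit read from the data); inactive = the rest.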 For the sample, actives were picked, then their nearest neighbours and some compounds at random.
molecular target: Ubiquitin carboxyl-terminal hydrolase isozyme L5 (Homo sapiens) (UniProt Q9Y5K5); test: proteasome-bound UCH37 DUB activity blockers – biochemical, Ub-AMC cleavage, fluorescence, primary screen (AID 588478); conditions: purified proteasome/UCH37, Ub-AMC cleavage fluorescence; hits give high values; concentration not given here;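 also: 0% = compound-free wells with enzyme and 100% = wells lacking proteasome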
Summary of the method: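 Schedule: 30 min plus 25 min, room temperature / Material: human UCH37 within purified proteasomes / Technique: AMC fluorescence intensity at 355/460 nm / Buffer or medium: pH 7.4 Tris-HCl (50 mM) with ovalbumin, ATP-MgCl2, DTT / Controls: wells without proteasome as full block, compound-free enzyme plus substrate as uninhibited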

Ubiquitin carboxyl-terminal hydrolase isozyme L5 (Homo sapiens), sequence (Q9Y5K5 whole entry, looked up): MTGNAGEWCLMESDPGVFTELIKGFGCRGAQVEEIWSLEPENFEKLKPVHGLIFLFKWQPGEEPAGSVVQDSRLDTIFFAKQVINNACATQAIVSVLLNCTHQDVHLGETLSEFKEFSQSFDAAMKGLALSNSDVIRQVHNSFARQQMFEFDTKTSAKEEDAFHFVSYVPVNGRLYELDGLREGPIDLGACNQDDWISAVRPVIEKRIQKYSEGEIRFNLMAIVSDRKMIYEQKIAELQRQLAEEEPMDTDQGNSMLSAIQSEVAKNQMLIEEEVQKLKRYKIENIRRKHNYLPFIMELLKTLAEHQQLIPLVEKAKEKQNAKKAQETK

Structure (SMILES)	inhibition
CCCC=NNc1nnc(Cc2ccc(OC)c(OC)c2)c(=O)[nH]1	2.12% (inactive)
Cc1ccc(N2C(=O)CC(Sc3ncn[nH]3)C2=O)cc1 (configuration not stated)	5.88% (inactive)
COc1ccc(C=NNC(=O)CSCC(=O)Nc2ccccc2)cc1	2.55% (inactive)
Cc1ccc(C=NNC(=O)c2cc([N+](=O)[O-])cc([N+](=O)[O-])c2)o1	5.25% (inactive)
CCCOc1ccc(/C(O)=C2/C(=O)C(=O)N(CCN(C)C)C2c2ccc(OC)c(OC)c2)cc1 (configuration not stated)	9.6% (inactive)
N#CC(=NNc1cc(Cl)cc(Cl)c1)c1nnc2n1CCCCC2	3.3% (inactive)
Cc1[nH][nH]c(=O)c1C(c1ccc(-c2ccc(Cl)cc2)o1)c1c(C)[nH][nH]c1=O	42.6% (active)
CC(C)(C)OC(=O)CNC(=O)c1[nH]cnc1C(=O)N[C@@H](Cc1ccccc1)C(=O)OCc1ccccc1	0.224% (inactive)
COC1(C2=NCCN2)COc2ccccc2O1 (configuration not stated)	22.9% (active)
Cc1cc(Nc2ccc(N3CCOCC3)cc2)c2cccc(C)c2n1	9.4% (inactive)
CCOC(=O)c1ccccc1OC(=O)Oc1ccccc1C(=O)OCC	2.7% (inactive)
Cc1ccc2nc(C(Cl)(Cl)Cl)nc(NN=Cc3ccc([N+](=O)[O-])cc3)c2c1	-0.00251% (inactive)
CCOc1cc(C=NNC(=O)C(=O)N2CCCC2)ccc1O	7.79% (inactive)
O=C(NN=C/C(Br)=C/c1ccccc1)NC1CCCCC1	4.04% (inactive)
Cc1cc(N2C(=O)C(=O)/C(=C(/O)c3ccccc3)C2c2cccc(Br)c2)no1 (configuration not stated)	21.7% (active)
CC(=NNC(=O)c1nnn(-c2nonc2N)c1CSc1ccc(Cl)cc1)c1ccco1	0.0783% (inactive)
CCN(CC)C(=O)c1nc[nH]c1C(=O)N(C)Cc1ccccc1	26.1% (active)
CC(=NNC(=O)c1cccs1)c1ccc(NC(=O)COc2ccc(Cl)cc2)cc1	-42% (inactive)
O=C1NNC(c2ccccc2)=N/C1=C\c1ccc(Cl)cc1	21.1% (active)
CCCOc1ccc(-c2c(C(=O)NN=Cc3ccccc3)nnn2-c2nonc2N)cc1	5.85% (inactive)
CCCCCCCNC(=O)C1(CC2CC(c3cccc(Br)c3)=NO2)CCN(C(=O)c2cc(OCC)c(OCC)c(OCC)c2)CC1 (configuration not stated)	3.99% (inactive)
Cn1c(=O)n(C)c2cc(C=Nn3cnnc3)ccc21	-35.7% (inactive)

Structure (SMILES)	inhibition
O=C(NN=Cc1ccco1)c1cc(=O)[nH]c2ccccc12	7.58% (inactive)
CCC(=NNC(=O)Nc1nonc1N)c1ccc(OC)c(OC)c1	2.18% (inactive)
N#C/C(=C\c1ccc(N2CCOCC2)o1)C(=O)N1CCOCC1	15.4% (inactive)
CCOC(=O)N1CCN(C(=O)C(C)NC(=O)c2ccco2)CC1 (configuration not stated)	1.14% (inactive)
CCOC(=O)c1cccc(NC(=O)CCn2nnc3ccccc32)c1	0.741% (inactive)
O=C(c1ccccc1)N1CCC(CC2CC(c3ccc(Cl)cc3)=NO2)(C(=O)NCC2CCCCC2)CC1 (configuration not stated)	22.5% (active)
CCOC(=O)C1=C(C)N=c2sc(=Cc3ccncc3)c(=O)n2C1c1ccc2c(c1)OCO2 (configuration not stated)	-0.871% (inactive)
Cc1ccccc1OCC(=O)NN=C1CCOc2c(C)cccc21	-0.822% (inactive)
CC(=O)CC(CC(=O)NC1CCCCC1)c1ccccc1 (configuration not stated)	3.65% (inactive)
C[C@H](NC(=O)c1ccccc1Cl)C(=O)OCC(=O)N1CCN(c2ccccc2)CC1	0.507% (inactive)
CC(Oc1cccc(Cl)c1)c1ccnc2nc(N=CN(C)C)nn12 (configuration not stated)	-41% (inactive)
CC[n+]1cc(C)ccc1/C=C/c1ccc(N(C)C)cc1	20.6% (active)
Cc1nc(NC(=O)C2CCCCC2)sc1C	1.92% (inactive)
O=C(NN=C(c1ccccc1)c1cccnc1)c1ccc(O)cc1	4.07% (inactive)
COc1ccc(C=NNC(=O)CSc2ccccn2)cc1OC	5.41% (inactive)
COc1ccc(Cn2nnc3c(=O)[nH]c(C4CCN(C(=O)c5ccccc5Cl)CC4)nc32)cc1	35.6% (active)
Cc1ccc(S(=O)(=O)N=C2C=C(Sc3ncn[nH]3)C(=O)c3ccccc32)cc1	63.7% (active)
O=C(NN=Cc1sc(N2CCCCC2)nc1-c1cccs1)C1CC1	-4.87% (inactive)
CC(=O)NC1CCCN(O)C(=O)C=C(C)CCOC(=O)C(NC(C)=O)CCCN(O)C(=O)C=C(C)CCOC(=O)C(NC(C)=O)CCCN(O)C(=O)C=C(C)CCOC1=O (configuration not stated)	-0.932% (inactive)
CCOC(=O)c1cccc(NC(=O)c2ccc(F)cc2F)c1	24.8% (active)
COc1ccc(/C(O)=C2/C(=O)C(=O)N(CCCN(C)C)C2c2ccccc2)cc1OC (configuration not stated)	8.49% (inactive)
O=S1(=O)CCC(=NNc2ccc(C(F)(F)F)cn2)c2cc(F)ccc21	0.609% (inactive)

Structure (SMILES)	inhibition
CCC(C)C(C)=NNC(=O)c1ccc(COc2ccc(Cl)c(C)c2)cc1 (configuration not stated)	1.66% (inactive)
CC(OC(=O)c1ccc(Cl)cc1O)C(=O)NCCC1=CCCCC1 (configuration not stated)	-2.32% (inactive)
O=C(CN1C(=O)c2ccccc2S1(=O)=O)NC1CCCCC1	0.614% (inactive)
CCOC(=O)c1c(C)[nH]c2c1-c1ccccc1C(=O)C2=O	72.6% (active)
CCN1C[C@@H]2[C@@H]3C(=O)N(Cc4ccccc4)C(=O)[C@@H]3[C@](Cc3ccccc3)(C(=O)OC)N2C1=NC1CCCCC1	-0.224% (inactive)
COc1ccccc1/C=C/C=NN1CCN(Cc2ccc(Cl)cc2)CC1	5.57% (inactive)
O=C(CNC(=O)c1ccncc1)NN=Cc1cccc([N+](=O)[O-])c1	1.21% (inactive)
c1coc(-c2nc3nc4ccccc4n3nc2-c2ccco2)c1	25.1% (active)
C#CCOCCOCCOCCNc1nc(N2CCN(C(=O)[C@H](C(C)C)n3cc(CCO)nn3)CC2)nc(N2CCN(C(=O)[C@H](C(C)C)n3cc(CCO)nn3)CC2)n1	0.233% (inactive)
C=CCN1C(=O)c2ccc(C(=O)N3CCC(C(=O)OCC)CC3)cc2C1=O	-0.969% (inactive)
Cc1cc(N2C(=O)C(=O)/C(=C(/O)c3ccc(Cl)cc3)C2c2cccc(Br)c2)no1 (configuration not stated)	6.56% (inactive)
O=C(/C=C/c1ccc(N2CCOCC2)cc1)c1ccccc1	-0.318% (inactive)
O=C(O)c1ccc2c(c1)C(=O)N(NC(=O)c1ccc(O)cc1)C2=O	7.31% (inactive)
O=C(/C=C/c1ccccc1)c1ccoc1	35.8% (active)
O=[N+]([O-])c1ccc(N(CCO)Cc2ccccc2)c([N+](=O)[O-])c1	6.59% (inactive)
Cc1cc(C)nc(SCC(=O)N(C)C)n1	4.9% (inactive)
COc1ccc(C2/C(=C(/O)c3ccccc3)C(=O)C(=O)N2c2ncccn2)cc1OC (configuration not stated)	7.11% (inactive)
COC(=O)c1ccc(-c2ccc(C=NN3C(=O)C4C5C=CC(CC5)C4C3=O)o2)cc1 (configuration not stated)	-1.63% (inactive)
O=C(N[C@@H](Cc1ccccc1)C(=O)OCc1ccccc1)c1nc[nH]c1C(=O)NC1CCNCC1	-1.66% (inactive)
Cc1cccc(C(=O)ON=C(c2ccccc2)c2ccncc2)c1	3.58% (inactive)
CN(CC(=O)Nc1ccc(F)cc1)C(=O)c1ccc(-c2ccc(Cl)cc2)o1	-0.892% (inactive)
Cc1[nH]c2ccccc2c1/C=C(/C#N)C(=O)NC(C)C	11.3% (inactive)

Structure (SMILES)	inhibition
COc1ccc(C=NNc2nncn2N)cc1Br	14.1% (inactive)
Cc1ccc(NC(=O)Nc2cccnc2)cc1	0.429% (inactive)
Cc1cc(C=NO)c(C)n1-c1ccccc1	-2.23% (inactive)
O=[N+]([O-])c1cc(S(=O)(=O)N2CCCC2)ccc1NN=Cc1cccnc1	3.11% (inactive)
N#CCC(=O)NN=Cc1cn(Cc2cccc3ccccc23)c2ccccc12	1.26% (inactive)
S=c1[nH]nc(-c2ccccc2)n1N=Cc1ccc(-c2ccccc2Cl)o1	5.56% (inactive)
CC(CC(=O)Nc1ccc(Cl)cc1Cl)=NNC(=O)c1ccncc1	0.597% (inactive)
C=CCn1c(=C(C#N)c2nnc3n2CCCCC3)sc(=Cc2ccc(Cl)cc2)c1=O	8.49% (inactive)
Cc1oc(N=Cc2cccc([N+](=O)[O-])c2)c(C#N)c1C	4.11% (inactive)
CC(CC(=O)NCCc1ccccc1)=NNC(=O)COc1ccc(Br)cc1	3.08% (inactive)
CCN1/C(=C\c2ccc3ccccc3[n+]2CC)Sc2cc(C)ccc21	4.94% (inactive)
O=C(OCC(=O)N1CCN(c2ccccc2)CC1)c1ccc([N+](=O)[O-])s1	61.3% (active)
Cc1cc(/C=C2/C(=N)N3C(=NC2=O)SN=C3S(C)(=O)=O)c(C)n1-c1ccccc1	33.8% (active)
O=C(O)c1cc(C(=O)O)cc(-c2ccc(C=c3sc4nc5ccccc5n4c3=O)o2)c1	22.2% (active)
Cc1nnc(SCC(=O)N(C(C)C)C(C)C)nc1C	32.8% (active)
Cc1onc(C(=O)NN)c1C(=O)N1CCN(C(c2ccccc2)c2ccccc2)CC1	1.47% (inactive)
CCOC(=O)CNC(=O)N1c2ccccc2Sc2ccccc21	5.96% (inactive)
COc1cc(OC)cc(C(=O)NN=Cc2ccoc2)c1	1.2% (inactive)
O=C(NN=Cc1cc2cc3c(cc2nc1Cl)OCO3)c1ccncc1	-62.6% (inactive)
CCOc1cc(C=NO)ccc1OS(=O)(=O)c1ccc(C)cc1	-0.715% (inactive)
Cc1ccc(NC(=O)N2CCC(c3nc4c(nnn4Cc4c(F)cccc4Cl)c(=O)[nH]3)CC2)cc1	1.34% (inactive)

— PubChem BioAssay AID588478 (ICCB-Longwood Screening Facility, Harvard Medical School, 2011)
